# Laboratory results: ChEMBL document CHEMBL1122839, “Synthesis and antidiarrheal activity of N-(aminoiminomethyl)-1H-pyrrole-1-acetamides related to guanfacine” (1985)
# Several values for one entry are separate records, joined by “and”; a condition that tells them apart may be missing. Identical values can stand only once. Activity calls are given as the source filed them. The calls are words filed in the database; no cut-off is given here.
# Columns and labels:
# Rattus norvegicus [1] = experiment: Percent inhibition of caster oil induced diarrhea in rats at a dose of 30 mg/kg peroral administration after 2 hours; type: functional; settings: route oral
# Rattus norvegicus [2] = experiment: Percent inhibition of caster oil induced diarrhea in rats at a dose of 30 mg/kg peroral administration after 6 hours; NS=Not significant; type: functional, organism-based; set-up: dose 30 mg/kg
# Rattus norvegicus [3] = experiment: Cardiovascular activity in normotensive rats at a dose of 30 mg/kg oral administration after 4 hr; type: functional
# Summary of the method: (§1)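 Female normotensive rats with left carotid artery cannulae placed under anaesthesia. The next day they received the test substance orally in 0.5% hydroxymethylcellulose/0.9% saline (10 mL/kg), or vehicle alone. Systolic blood pressure was measured from the cannula, and heart rate from the pressure-triggered tachometer, predose and at 1, 2, 4 and 6 h. Values are means; significance was judged against predose values.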
# Rattus norvegicus [4] = experiment: Percent inhibition of caster oil induced diarrhea in rats at a dose of 30 mg/kg peroral administration after 6 hours; type: functional; settings: for inhibition in vivo at 30 mg/kg: Rattus norvegicus, 6 h
# Rattus norvegicus [5] = experiment: Percent inhibition of caster oil induced diarrhea in rats at a dose of 10 mg/kg peroral administration after 6 hours; type: functional; settings: for Inhibition: 10 mg/kg; for inhibition in vivo at 10 mg/kg: Rattus norvegicus, 6 h
# Rattus norvegicus [6] = experiment: Cardiovascular activity in normotensive rats after oral administration of 30 mg/kg after 6 hr; type: functional; summary of the method: as §1
# Rattus norvegicus [7] = experiment: Cardiovascular activity in normotensive rats at a dose of 30 mg/kg oral administration after 2 hr; type: functional; summary of the method: as §1
# Rattus norvegicus [8] = experiment: Cardiovascular activity in normotensive rats at a dose of 30 mg/kg oral administration after 1 hr; type: functional; summary of the method: as §1
# Rattus norvegicus [9] = experiment: Cardiovascular activity in normotensive rats after oral administration of 30 mg/kg after 2 hr; type: functional; summary of the method: as §1
# Rattus norvegicus [10] = experiment: Cardiovascular activity in normotensive rats after oral administration of 30 mg/kg after 4 hr; type: functional; summary of the method: as §1
# Rattus norvegicus [11] = experiment: Cardiovascular activity in normotensive rats at a dose of 30 mg/kg oral administration after 6 hr; type: functional; summary of the method: as §1
# Rattus norvegicus [12] = experiment: Cardiovascular activity in normotensive rats after oral administration of 30 mg/kg after 1 hr; type: functional
# Summary of the method: (§2)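 Female normotensive rats with left carotid artery cannulae implanted under anaesthesia; dosed orally the next day in 0.5% hydroxymethylcellulose/0.9% saline (10 mL/kg) or vehicle alone. Systolic blood pressure taken by pressure transducer before dosing and at 1, 2, 4, 6 h; heart rate from tachometer triggered by pressure signal. Mean values; significance versus predose.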
# Rattus norvegicus [13] = experiment: Percent inhibition of caster oil induced diarrhea in rats at a dose of 10 mg/kg peroral administration after 2 hours; type: functional; settings: route oral
# Rattus norvegicus [14] = experiment: Percent inhibition of caster oil induced diarrhea in rats at a dose of 30 mg/kg peroral administration after 2 hours; NS=Not significant; type: functional, organism-based; set-up: dose 30 mg/kg
# Rattus norvegicus [15] = experiment: Percent inhibition of caster oil induced diarrhea in rats at a dose of 1 mg/kg peroral administration after 2 hours; type: functional; settings: route oral
# Rattus norvegicus [16] = experiment: Percent inhibition of caster oil induced diarrhea in rats at a dose of 3 mg/kg peroral administration after 2 hours; type: functional; settings: route oral
# Rattus norvegicus [17] = experiment: The compound was tested for cardiovascular activity in normotensive rats after oral administration of 30 mg/kg after 1 hr; type: functional, Heart; summary of the method: as §1
# Rattus norvegicus [18] = experiment: Percent inhibition of caster oil induced diarrhea in rats at a dose of 3 mg/kg peroral administration after 6 hours; NS=Not significant; type: functional, organism-based; set-up: dose 3 mg/kg
# Rattus norvegicus [19] = experiment: Percent inhibition of caster oil induced diarrhea in rats at a dose of 1 mg/kg peroral administration after 6 hours; NS=Not significant; type: functional, organism-based; set-up: dose 1 mg/kg
# Rattus norvegicus [20] = experiment: Percent inhibition of caster oil induced diarrhea in rats at a dose of 1 mg/kg peroral administration after 2 hours; NS=Not significant; type: functional, organism-based; set-up: dose 1 mg/kg
# Rattus norvegicus [21] = experiment: Percent inhibition of caster oil induced diarrhea in rats at a dose of 1 mg/kg peroral administration after 6 hr; NS=Not significant; type: functional, organism-based; set-up: dose 1 mg/kg
# Rattus norvegicus [22] = experiment: Percent inhibition of caster oil induced diarrhea in rats at a dose of 3 mg/kg peroral administration after 6 hr; NS=Not significant; type: functional, organism-based; set-up: dose 3 mg/kg
# Rattus norvegicus [23] = experiment: Percent inhibition of caster oil induced diarrhea in rats at a dose of 1 mg/kg peroral administration after 2 hr; type: functional; settings: route oral
# Rattus norvegicus [24] = experiment: Percent inhibition of caster oil induced diarrhea in rats at a dose of 1 mg/kg peroral administration after 6 hr; type: functional; settings: route oral
# Rattus norvegicus [25] = experiment: Percent inhibition of caster oil induced diarrhea in rats after 2 hours at 3 mg/kg of dose after peroral administration; type: functional; settings: route oral
# Rattus norvegicus [26] = experiment: Percent inhibition of caster oil induced diarrhea in rats after 6 hours at 3 mg/kg of dose after peroral administration; NS=Not significant; type: functional, organism-based; set-up: dose 3 mg/kg
# Rattus norvegicus [27] = experiment: Percent inhibition of caster oil induced diarrhea in rats after 2 hours at 1 mg/kg of dose after peroral administration; NS=Not significant; type: functional, organism-based; set-up: dose 1 mg/kg
# Rattus norvegicus [28] = experiment: Percent inhibition of caster oil induced diarrhea in rats after 6 hours at 1 mg/kg of dose after peroral administration; NS=Not significant; type: functional, organism-based; set-up: dose 1 mg/kg
# Rattus norvegicus [29] = experiment: Percent inhibition of caster oil induced diarrhea in rats at a dose of 3 mg/kg peroral administration after 6 hr; type: functional; settings: route oral
# Summary of the method: (§3)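 Male rats housed singly on wide-mesh grids, food-deprived overnight, water free; groups of six dosed orally in 0.3% hydroxymethylcellulose/0.9% saline (10 mL/kg) or vehicle. Castor oil 1 mL orally 1 h later. Feces collected on preweighed papers and weighed at 2 and 6 h after castor oil; output expressed as percentage of vehicle group.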
# Rattus norvegicus [30] = experiment: Cardiovascular activity in normotensive rats after oral administration of 30 mg/kg aof the compound after 1 hr; type: functional; summary of the method: as §2
# Rattus norvegicus [31] = experiment: Percent inhibition of caster oil induced diarrhea in rats at a dose of 3 mg/kg peroral administration after 2 hr; type: functional; settings: route oral; summary of the method: as §3
smiles,measurement,setting,value
CC1C=C[C@@H](C)N1CC(=O)NC1=NCCN1 (stereo partly specified),inhibition in vivo at 30 mg/kg,Rattus norvegicus [1],35%
same,inhibition,Rattus norvegicus [2],inactive
C/N=C(\N)NC(=O)CN1C(C)C=C[C@H]1C (stereo partly specified),inhibition in vivo at 30 mg/kg,Rattus norvegicus [1],88%
same,inhibition,Rattus norvegicus [2],inactive
Cc1ccc(C)n1CC(=O)N=C(N)N.Cl,Heart rate,Rattus norvegicus [3],218 beats min-1
same,inhibition in vivo at 30 mg/kg,Rattus norvegicus [1],96%
same,inhibition in vivo at 30 mg/kg,Rattus norvegicus [4]; po,96%
same,Inhibition,Rattus norvegicus [5]; route oral,75% and 97%
same,Systolic blood pressure,Rattus norvegicus [6],138 mmHg
same,Heart rate,Rattus norvegicus [7],218 beats min-1
same,Heart rate,Rattus norvegicus [8],175 beats min-1
same,Systolic blood pressure,Rattus norvegicus [9],159 mmHg
same,Systolic blood pressure,Rattus norvegicus [10],163 mmHg
same,Heart rate,Rattus norvegicus [11],242 beats min-1
same,Systolic blood pressure,Rattus norvegicus [12],193 mmHg
same,inhibition in vivo at 10 mg/kg,Rattus norvegicus [13],100%
CC1C=C[C@@H](C)N1C(=O)C(=O)N=C(N)N (stereo partly specified),inhibition,Rattus norvegicus [2],inactive
same,inhibition,Rattus norvegicus [14],inactive
CC1C=C[C@@H](C)N1C(C)C(=O)N=C(N)N (stereo partly specified),inhibition,Rattus norvegicus [2],inactive
same,inhibition,Rattus norvegicus [14],inactive
CC1C=C[C@@H](C)N1CCC(=O)N=C(N)N (stereo partly specified),inhibition,Rattus norvegicus [2],inactive
same,inhibition,Rattus norvegicus [14],inactive
CC1C=C[C@@H](C)N1CCN=C(N)N (stereo partly specified),inhibition,Rattus norvegicus [2],inactive
same,inhibition,Rattus norvegicus [14],inactive
CC1CC[C@@H](C)N1CC(=O)N=C(N)N (stereo partly specified),inhibition,Rattus norvegicus [2],inactive
same,inhibition,Rattus norvegicus [14],inactive
CC1C=C[C@@H](C)N1CC(=O)N=C(N)N.Cl.Cl (stereo in doubt; 2),inhibition in vivo at 1 mg/kg,Rattus norvegicus [15],92%
same,inhibition in vivo at 30 mg/kg,Rattus norvegicus [1],100%
same,inhibition in vivo at 30 mg/kg,Rattus norvegicus [4]; po,99%
same,Inhibition,Rattus norvegicus [5]; route oral,86%
same,Heart rate,Rattus norvegicus [6],443 beats min-1
same,Systolic blood pressure,Rattus norvegicus [6],134 mmHg
same,inhibition in vivo at 3 mg/kg,Rattus norvegicus [16],100%
same,Heart rate,Rattus norvegicus [17],395 beats min-1
same,Heart rate,Rattus norvegicus [9],373 beats min-1
same,Systolic blood pressure,Rattus norvegicus [9],137 mmHg
same,Heart rate,Rattus norvegicus [10],418 beats min-1
same,Systolic blood pressure,Rattus norvegicus [10],133 mmHg
same,Systolic blood pressure,Rattus norvegicus [12],133 mmHg
same,inhibition in vivo at 10 mg/kg,Rattus norvegicus [13],100%
CC1C=C[C@@H](C)N1CC(=O)N=C(N)N (stereo in doubt; 2),inhibition,Rattus norvegicus [18],Not siginificant
same,inhibition,Rattus norvegicus [19],inactive
CC1C=C[C@@H](C)N1CC(=O)N=C(N)N.Cl.Cl (stereo in doubt; 10),Inhibition,Rattus norvegicus [5]; route oral,52%
same,inhibition in vivo at 3 mg/kg,Rattus norvegicus [16],100%
CC1C=C[C@@H](C)N1CC(=O)N=C(N)N (stereo in doubt; 10),inhibition,Rattus norvegicus [20],inactive
same,inhibition,Rattus norvegicus [21],inactive
same,inhibition,Rattus norvegicus [22],inactive
CC1C=C[C@@H](C)N1CC(=O)N=C(N)N.Cl.Cl (stereo in doubt; 11),Inhibition,"Rattus norvegicus [4]; route oral, 30 mg/kg",100%
same,Inhibition,Rattus norvegicus [5]; route oral,45%
same,inhibition in vivo at 1 mg/kg,Rattus norvegicus [23],100%
same,inhibition in vivo at 1 mg/kg,Rattus norvegicus [24],46%
CNC(=N)NC(=O)Nc1c(C)cccc1C [LIDAMIDINE],inhibition in vivo at 30 mg/kg,Rattus norvegicus [1],100%
same,inhibition in vivo at 30 mg/kg,Rattus norvegicus [4]; po,100%
same,inhibition in vivo at 10 mg/kg,Rattus norvegicus [5]; po,68%
same,Heart rate,Rattus norvegicus [6],298 beats min-1
same,Systolic blood pressure,Rattus norvegicus [6],131 mmHg
same,inhibition in vivo at 3 mg/kg,Rattus norvegicus [25],100%
same,Heart rate,Rattus norvegicus [9],241 beats min-1
same,Systolic blood pressure,Rattus norvegicus [9],132 mmHg
same,inhibition,Rattus norvegicus [26],inactive
same,inhibition,Rattus norvegicus [27],inactive
same,Heart rate,Rattus norvegicus [10],261 beats min-1
same,Systolic blood pressure,Rattus norvegicus [10],126 mmHg
same,Heart rate,Rattus norvegicus [12],263 beats min-1
same,Systolic blood pressure,Rattus norvegicus [12],123 mmHg
same,inhibition in vivo at 10 mg/kg,Rattus norvegicus [13],100%
same,inhibition,Rattus norvegicus [28],inactive
CN(C)C(=O)C(CCN1CCC(O)(c2ccc(Cl)cc2)CC1)(c1ccccc1)c1ccccc1 [LOPERAMIDE],inhibition in vivo at 30 mg/kg,Rattus norvegicus [1],98%
same,inhibition in vivo at 30 mg/kg,Rattus norvegicus [4]; route oral,97%
same,inhibition in vivo at 10 mg/kg,Rattus norvegicus [5]; route oral,99%
same,Heart rate,Rattus norvegicus [6],360 beats min-1
same,Systolic blood pressure,Rattus norvegicus [6],125 mmHg
same,Heart rate,Rattus norvegicus [9],290 beats min-1
same,Systolic blood pressure,Rattus norvegicus [9],117 mmHg
same,inhibition in vivo at 3 mg/kg,Rattus norvegicus [29],77%
same,Systolic blood pressure,Rattus norvegicus [30],119 mmHg
same,Heart rate,Rattus norvegicus [10],324 beats min-1
same,Systolic blood pressure,Rattus norvegicus [10],124 mmHg
same,inhibition in vivo at 3 mg/kg,Rattus norvegicus [31],96%
same,Heart rate,Rattus norvegicus [12],278 beats min-1
same,inhibition in vivo at 10 mg/kg,Rattus norvegicus [13],100%
